Reference: ChEMBL document CHEMBL4004828, “Synthesis and biological evaluation of fluorinated N-benzoyl and N-phenylacetoyl derivatives of 3-(4-aminophenyl)-coumarin-7-O-sulfamate as steroid sulfatase inhibitors” (Eur J Med Chem, 2017)

Assays:
Steryl-sulfatase = molecular target: T1, Steryl-sulfatase (Homo sapiens, UniProt P08842); experiment: Inhibition of human placenta steroid sulfatase using p-nitrophenyl sulfate as substrate after 15 mins
T1 sequence (P08842 whole entry): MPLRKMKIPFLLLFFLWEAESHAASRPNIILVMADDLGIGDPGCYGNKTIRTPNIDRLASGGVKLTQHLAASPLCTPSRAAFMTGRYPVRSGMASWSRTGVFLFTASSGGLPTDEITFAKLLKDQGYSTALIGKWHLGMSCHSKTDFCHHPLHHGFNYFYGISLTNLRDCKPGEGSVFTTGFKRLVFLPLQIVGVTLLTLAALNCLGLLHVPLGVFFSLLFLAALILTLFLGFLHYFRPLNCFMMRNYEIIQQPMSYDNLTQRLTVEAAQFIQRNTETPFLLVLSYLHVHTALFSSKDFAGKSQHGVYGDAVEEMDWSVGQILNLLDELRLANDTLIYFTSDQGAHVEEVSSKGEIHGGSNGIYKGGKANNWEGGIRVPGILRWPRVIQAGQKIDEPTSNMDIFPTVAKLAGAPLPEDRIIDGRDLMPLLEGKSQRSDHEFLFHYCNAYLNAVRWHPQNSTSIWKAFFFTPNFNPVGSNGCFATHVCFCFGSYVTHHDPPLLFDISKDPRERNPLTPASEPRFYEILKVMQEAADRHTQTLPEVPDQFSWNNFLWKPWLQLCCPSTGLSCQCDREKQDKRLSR
Procedure, shortened: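 STS extracted from human placenta, purified to homogeneity by multi-step chromatography; 5 U enzyme in 20 mM Tris–HCl pH 7.4 with 3 mM p-nitrophenyl sulfate and inhibitor 0.01–100 µM, 37 °C for 15 min. Stopped with 1 M NaOH; released p-nitrophenol read at 405 nm. Triplicate measurements; IC50 calculated.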

MCF7 = experiment: Cytotoxicity against human MCF7 cells assessed as growth inhibition after 120 hrs by MTT assay; type: functional; conditions: MCF7, 120 h
Procedure, shortened: (§1)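 Cells grown in phenol red-free high-glucose DMEM with 10% FBS, penicillin (62.6 µg/mL) and streptomycin (40 µg/mL) at 37 °C, 10% CO2, screened for Mycoplasma. Exponentially growing cells exposed to test agents for 120 h; viability read by MTT assay; GI50 derived.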

T47D = experiment: Cytotoxicity against human T47D cells assessed as growth inhibition after 120 hrs by MTT assay; type: functional; procedure, shortened: as §1
SK-BR-3 = experiment: Cytotoxicity against human SKBR3 cells assessed as growth inhibition after 120 hrs by MTT assay; type: functional; conditions: SK-BR-3, 120 h; procedure, shortened: as §1
MDA-MB-231 = experiment: Cytotoxicity against human MDA-MB-231 cells assessed as growth inhibition after 120 hrs by MTT assay; type: functional; conditions: MDA-MB-231, 120 h; procedure, shortened: as §1

IC50 (Steryl-sulfatase) [µM]	SMILES	GI50 (MCF7) [µM]	GI50 (T47D) [µM]	GI50 (SK-BR-3) [µM]	GI50 (MDA-MB-231) [µM]
0.49	NS(=O)(=O)Oc1ccc2cc(-c3ccc(NC(=O)c4ccccc4)cc3)c(=O)oc2c1	–	–	–	–
0.3	NS(=O)(=O)Oc1ccc2cc(-c3ccc(NC(=O)Cc4cc(F)c(F)c(F)c4)cc3)c(=O)oc2c1	31.3	13.7	36.1	11.7
0.34	NS(=O)(=O)Oc1ccc2cc(-c3ccc(NC(=O)Cc4c(F)c(F)c(F)c(F)c4F)cc3)c(=O)oc2c1	–	–	–	–
0.23	NS(=O)(=O)Oc1ccc2cc(-c3ccc(NC(=O)c4c(F)c(F)c(F)c(F)c4F)cc3)c(=O)oc2c1	–	–	–	–
0.26	NS(=O)(=O)Oc1ccc2cc(-c3ccc(NC(=O)Cc4ccccc4)cc3)c(=O)oc2c1	–	–	–	–
0.29	NS(=O)(=O)Oc1ccc2cc(-c3ccc([N+](=O)[O-])cc3)c(=O)oc2c1	–	–	–	–
0.36	NS(=O)(=O)Oc1ccc2cc(-c3ccc(NC(=O)Cc4ccc(F)c(F)c4)cc3)c(=O)oc2c1	–	–	–	–
0.18	NS(=O)(=O)Oc1ccc2cc(-c3ccc(NC(=O)c4ccc(F)c(F)c4)cc3)c(=O)oc2c1	> 100	> 100	> 100	> 100
1.38	NS(=O)(=O)Oc1ccc2ccc(=O)oc2c1	> 100	> 100	> 100	> 100
0.21	NS(=O)(=O)Oc1ccc2cc(-c3ccc(NC(=O)c4ccc(F)cc4)cc3)c(=O)oc2c1	> 100	> 100	> 100	> 100
–	CC/C(=C(\c1ccccc1)c1ccc(OCCN(C)C)cc1)c1ccccc1 [TAMOXIFEN]	6.8	10.6	12.5	15.1
0.29	NS(=O)(=O)Oc1ccc2cc(-c3cc(F)c(F)c(F)c3)c(=O)oc2c1	32.6	30.7	61.3	56.3
0.28	NS(=O)(=O)Oc1ccc2cc(-c3ccc(F)c(F)c3)c(=O)oc2c1	30	43	> 100	61.5
0.44	NS(=O)(=O)Oc1ccc2cc(-c3ccc(NC(=O)Cc4ccc(OC(F)(F)F)cc4)cc3)c(=O)oc2c1	–	–	–	–
0.38	NS(=O)(=O)Oc1ccc2cc(-c3ccc(NC(=O)Cc4ccc(F)c(C(F)(F)F)c4)cc3)c(=O)oc2c1	–	–	–	–
